Only some compounds are listed: those with a hit (about 2.2% of all), similar ones and a draw of the others.
M5 PAM: human M5 muscarinic receptor positive allosteric modulators, primary screen, CHO-K1 cells, Fluo-8 calcium fluorescence | hit rate 0.3% among 360,000 | CHO-K1 hM5, ACh EC20 PAM; 0% = ACh EC20, 100% = ACh EC100 | activation, % at 3 µM | AID 624038, 2012;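 active = activation above the run cutoff, the mean activation of all test compounds plus 3 SD, cut at about 18% in these data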
Target sequence (P08912 whole entry, looked up): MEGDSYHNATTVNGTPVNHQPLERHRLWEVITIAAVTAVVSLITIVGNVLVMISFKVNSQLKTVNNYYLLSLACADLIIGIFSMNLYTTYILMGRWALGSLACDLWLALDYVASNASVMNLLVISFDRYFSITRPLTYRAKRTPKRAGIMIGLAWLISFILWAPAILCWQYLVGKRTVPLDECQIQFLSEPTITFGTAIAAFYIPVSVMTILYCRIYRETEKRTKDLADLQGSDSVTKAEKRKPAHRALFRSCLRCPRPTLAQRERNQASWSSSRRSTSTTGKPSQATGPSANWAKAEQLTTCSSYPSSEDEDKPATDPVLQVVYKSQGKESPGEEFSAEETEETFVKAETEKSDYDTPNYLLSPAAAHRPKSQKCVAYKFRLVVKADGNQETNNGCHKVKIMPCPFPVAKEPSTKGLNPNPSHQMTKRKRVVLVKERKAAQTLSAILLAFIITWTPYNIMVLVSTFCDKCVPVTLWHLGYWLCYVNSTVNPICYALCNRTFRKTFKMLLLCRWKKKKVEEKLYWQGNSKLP
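Probe or stimulus: acetylcholine, EC20 level; Assay system: human M5 receptor in CHO-K1 cells; Schedule: compound preincubation 140 s before EC20 acetylcholine addition; Technique: intracellular calcium via Fluo-8 fluorescence; Dosing: single-point, 3 µM nominal; Read-out basis: percent activation from peak-over-basal fluorescence ratio, scaled EC20-to-EC100 acetylcholine; Repeats: one well per compound, no replicates.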
M1 ag: human M1 muscarinic receptor agonists, primary screen, Fluo-8 calcium fluorescence, CHO-K1 cells, HTS; Muscarinic acetylcholine receptor M1 (Homo sapiens), P11229; CHO-K1 hM1, agonist mode; 0% DMSO, 100% acetylcholine EC100; activation, % at 3 µM; hit rate 0.33% among 360,000; AID 588814, 2011;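 active = activation above the run's mean compound activation plus 3 SD, cut at about 16% in these data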;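 note: peak over basal fluorescence ratio within a 140 s kinetic read after compound addition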
M1 PAM: human M1 muscarinic receptor positive allosteric modulators, primary screen, CHO-K1 cells, Fluo-8 calcium fluorescence, 1536-well | activation, % at 3 µM | hit rate 0.088% among 360,000 | Muscarinic acetylcholine receptor M1 (Homo sapiens), P11229 | CHO-K1 hM1, ACh EC20; 0% = ACh EC20, 100% = maximal ACh; in the data active = activation above about 19%, passing the limit was not always enough
CHRM5 agonist: human M5 muscarinic receptor agonists, primary screen, CHO-K1 cells, Fluo-8 calcium fluorescence; CHO-K1 hM5 cells; 0% DMSO wells, 100% maximal acetylcholine response; hit rate 0.19% among 360,000; activation, % at 3 µM; Muscarinic acetylcholine receptor M5 (Homo sapiens), P08912;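 active = activation above the run's mean over test compounds plus 3 SD, cut at about 23% in these data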;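 note: signal is peak over basal fluorescence ratio across the kinetic read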
CHRM5 antagonist: human M5 muscarinic receptor antagonists, primary screen, CHO cells, Fluo-8 calcium fluorescence; Muscarinic acetylcholine receptor M5 (Homo sapiens), P08912; CHO-hM5 cells, ACh EC80; inhibition, % at 3 µM; hit rate 0.59% among 360,000;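 active = inhibition above a per-plate cutoff, the mean of that plate's test compounds plus 3 SD, cut at about 27% in these data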;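 note: 0% = acetylcholine EC80 with DMSO and 100% = DMSO without agonist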
CHRM1 antagonist: human M1 muscarinic receptor antagonists, primary screen, CHO-K1 cells, Fluo-8 calcium fluorescence, 1536-well. hit rate 1.3% among 360,000. inhibition, % at 3 µM. CHO-K1 hM1, ACh EC80 antagonist. AID 588852, 2011. Muscarinic acetylcholine receptor M1 (Homo sapiens), P11229;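 active = percent inhibition above its own plate's cutoff, namely the mean of that plate's compound wells plus 3 SD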;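 note: peak over basal fluorescence ratio during 140 s after agonist addition; 0% = ACh EC80 plus DMSO and 100% = DMSO alone without agonist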
The depositor's hits bear a star; . = no result shown.

SMILES	M5 PAM	M1 ag	M1 PAM	CHRM5 agonist	CHRM5 antagonist	CHRM1 antagonist
CCCn1nnnc1SCC(=O)NCc1cccs1	3	3	7	-4	3	2
CC(C)n1c(CCC(=O)O)ccc1-c1ccccc1	3	-3	-4	7	0	22*
CC(C(=O)Nc1cccnc1)c1ccc([N+](=O)[O-])cc1 (configuration not stated)	1	-10	-4	2	-8	10
O=C(Nc1ccc(F)cc1F)Nc1csc2ccccc12	-31	0	-8	-2	33*	16
O=C(NC1CCN(C(=O)c2ccccc2Br)CC1)c1ccccc1	0	3	12	-3	8	-14
COc1ccccc1CN(C)C(=O)c1cc(-c2cccs2)nc2ccccc12	-12	-4	-12	1	9	27*
Cc1nn(-c2cccc(C(F)(F)F)c2)c(=O)c2noc(C)c12	0	-4	-1	-2	4	7
CC(C)(C)NC(=O)C(C1CC1)n1c(-c2ccccc2)nc2ccccc21 (configuration not stated)	7	.	.	0	-9	.
CC1(Cc2ccc(Cl)s2)C(=O)Nc2c(Cl)ccc(Cl)c21 (configuration not stated)	-14	-6	-20	-2	11	32*
C=CCSc1nsc(NC(=O)Nc2ccc(F)cc2)n1	-21	5	-13	3	33*	31*
CCOC(=O)c1cccc(N/C=C/C(=O)c2ccc(OC)c(OC)c2)c1	-42	0	-11	-3	4	29*
Cn1nc(C(=O)Nc2cccc(C(F)(F)F)c2)ccc1=O	2	-2	6	-2	-5	-13
Cc1ccc(Nc2c(-c3ccc(N4CCOCC4)cc3)nc3cnccn23)cc1	19*	1	19	7	-12	-44
CCN(c1ccccc1)S(=O)(=O)c1ccc(C(=O)NCC(c2cccs2)N(C)C)cc1 (configuration not stated)	-11	-5	-24	2	12	36*
O=C(/C(=C/O)N=Nc1ccccc1)c1ccc(Cl)cc1	19*	-7	3	-2	-12	-2
CSc1ccccc1Nc1ncnc(N)n1	6	-2	12	-7	7	-7
CN(C)CCNC(=S)Nc1ccc(Cl)cc1	0	-5	25*	-7	9	14
COc1ccc(CNC(=O)C/C(C)=N/NC(=O)COc2ccc(C)cc2Br)cc1	-3	-3	4	-1	-5	-8
COc1cc(C(=O)NCc2ncccc2C)ccc1OC1CCN(C(C)=O)CC1	-3	-2	2	-2	4	-3
COc1ccc(-c2n[nH]c(=S)n2-c2ccc3c(c2)OCCO3)cc1	-2	-5	5	-4	10	-5
Cc1cccc(/C(N)=N/OC(=O)CCc2ccccc2)c1	-2	-5	-23	0	1	31*
C#CCOCCOCCOCCNc1nc(N2CCN(C(=O)Cn3cc(CC(C)O)nn3)CC2)nc(N2CCN(C(=O)[C@H](C)n3cc(CCC(=O)O)nn3)CC2)n1 (some centres not stated)	1	-3	7	1	10	-6
COC(=O)[C@]12CCCCC=C1N(Cc1ccco1)C(=O)[C@H](CC(=O)N1CCOCC1)C2	-4	.	.	3	8	.
CCCC(C(=O)NCCC(C)C)N(Cc1ccccc1Cl)C(=O)c1snc(C(N)=O)c1N (configuration not stated)	2	-3	-7	3	2	4
O=C(NCCS(=O)(=O)N1CCN(Cc2ccccc2)CC1)c1ccccc1	6	-2	15	-2	-4	-16
SMILES	M5 PAM	M1 ag	M1 PAM	CHRM5 agonist	CHRM5 antagonist	CHRM1 antagonist
COc1ccc(N2C(=O)CSC23C(=O)N(CC(=O)NC2CCCC2)c2ccccc23)cc1 (configuration not stated)	-6	-5	-1	-6	22	5
CN(C)c1nc(N2CCN(c3ccc(F)cc3)CC2)c(C#N)c(=O)o1	0	-1	17	2	-6	-15
CCOc1cc(N(CC)CC)ccc1/C=C(/C#N)c1nc2ccccc2[nH]1	-11	36*	-19	-1	-2	52*
N#C/C(=C\c1ccc(N2CCOCC2)o1)C(=O)Nc1ccc(O)cc1	-10	10	-6	24*	13	9
Cc1ccc(S(=O)(=O)N(C)C)cc1NC(=O)COc1ccccc1C(=O)Nc1ccccc1	-5	-3	-9	0	9	16
COc1cc(/C=C2/S/C(=N/S(=O)(=O)c3ccccc3)NC2=O)c([N+](=O)[O-])cc1OC	-1	2	7	2	-3	-10
CCC(=O)Nc1nnc(SCCN2CCOCC2)s1	-3	-8	-10	1	1	33*
O=C(Nc1c(F)cc(F)cc1Br)c1cc(-c2ccccc2)on1	6	-4	-2	-7	-6	4
O=C(COc1ccc(Br)cc1)N1CCOCC1	18*	-1	1	0	-19	-21
CCOC(=O)c1ccc(NC(=O)NC2CC3CCC(C2)N3)cc1 (configuration not stated)	-1	-6	-22	-12	3	59*
Cc1ccc(/C(O)=C2/C(=O)C(=O)N(CCCn3ccnc3)C2c2cccnc2)cc1 (configuration not stated)	-12	-2	0	-2	16	7
O=C(NCC(c1ccco1)N1CCCC1)c1cccc(NS(=O)(=O)c2ccc(Br)cc2)c1 (configuration not stated)	-6	-7	-23	-10	5	50*
Cc1nc(NC(=O)COC(=O)CCc2ccccc2)c(Cl)cc1Cl	5	2	25*	-4	4	-14
CSc1ccc(OC2(C)CCN(Cc3ccccc3)C2)cc1 (configuration not stated)	-9	-8	-22	-3	9	28*
Cn1cc(CN2CCN(c3ccccc3)CC2)c2ccccc21	-3	-8	-18	-7	-4	31*
CC(C)CN1CCN(CCCOC(=O)Nc2cccc3ccccc23)CC1C (configuration not stated)	-5	-7	-22	-11	14	32*

Compound activity (PubChem)
